In PMC12495087 (ESMO Open, 2025):

Experiment: phase I study BOS172738-01: safety and tolerability
Format: in vivo, human
Method in brief: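 Patients received at least one dose of oral drug given once daily in 28-day cycles. Part A escalated 10–150 mg, by accelerated titration (dose doubling) and then 3+3 Fibonacci steps; part B used 75 mg. AEs were graded by CTCAE v4.03 from first dose to 31 days after last dose. DLTs counted in cycle 1. Missing causality was scored as related and missing grade as grade 3.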

[1] = any causality and grade, overall n = 117
[2] = overall total, n = 117, listed as BOS
[3] = part A, all dose levels, n = 67

COc1cc2cc(-c3ccc(CC(=O)Nc4cc(C(C)(C)C(F)(F)F)no4)cn3)cnc2cc1OC [BOS172738]
grade ≥3 TEAE of either hypertension or liver enzyme elevations (BOS172738-treated patients): 2%
Any TEAE (all pooled 75 mg, n = 70): 70 (100) n (%)
Any TEAE leading to BOS discontinuation (all pooled 75 mg, n = 70): 13 (19) n (%)
Any TEAE leading to BOS dose interruption (all pooled 75 mg, n = 70): 46 (66) n (%)
Any TEAE leading to BOS dose reduction (all pooled 75 mg, n = 70): 14 (20) n (%)
Any TEAE leading to study discontinuation (all pooled 75 mg, n = 70): 9 (13) n (%)
Any TEAE related to BOS leading to BOS discontinuation (all pooled 75 mg, n = 70): 6 (9) n (%)
Any TEAE related to BOS leading to study discontinuation (all pooled 75 mg, n = 70): 2 (3) n (%)
Any TEAE resulting in death (all pooled 75 mg, n = 70): 3 (4) n (%)
Any TEAE, grade ≥3 (all pooled 75 mg, n = 70): 57 (81) n (%)
Serious TEAEs related to BOS (all pooled 75 mg, n = 70): 4 (6) n (%)
Serious TEAEs, any (all pooled 75 mg, n = 70): 35 (50) n (%)
TEAE related to BOS, CTCAE grade ≥3: Anemia (all pooled 75 mg, n = 70): 4 (6) n (%)
TEAE related to BOS, CTCAE grade ≥3: Asthenia (all pooled 75 mg, n = 70): 1 (1) n (%)
TEAE related to BOS, CTCAE grade ≥3: Blood creatinine phosphokinase increased (all pooled 75 mg, n = 70): 14 (20) n (%)
TEAE related to BOS, CTCAE grade ≥3: Diarrhea (all pooled 75 mg, n = 70): 1 (1) n (%)
TEAE related to BOS, CTCAE grade ≥3: Hypophosphatemia (all pooled 75 mg, n = 70): 4 (6) n (%)
TEAE related to BOS, CTCAE grade ≥3: Lymphopenia (all pooled 75 mg, n = 70): 2 (3) n (%)
TEAE related to BOS, CTCAE grade ≥3: Muscular weakness (all pooled 75 mg, n = 70): 1 (1) n (%)
TEAE related to BOS, CTCAE grade ≥3: Myositis (all pooled 75 mg, n = 70): 0 n (%)
TEAE related to BOS, CTCAE grade ≥3: Neutropenia (all pooled 75 mg, n = 70): 2 (3) n (%)
TEAE related to BOS, CTCAE grade ≥3: Neutrophil count decreased (all pooled 75 mg, n = 70): 9 (13) n (%)
TEAE related to BOS, any (all pooled 75 mg, n = 70): 57 (81) n (%)
TEAE related to BOS, grade ≥3 (all pooled 75 mg, n = 70): 34 (49) n (%)
TEAE: anemia [1]: 46 (39%) n (%)
TEAE: aspartate aminotransferase increased [1]: 48 (41%) n (%)
TEAE: blood creatine phosphokinase increased [1]: 72 (62%) n (%)
TEAE: constipation [1]: 30 (26%) n (%)
TEAE: diarrhea [1]: 41 (35%) n (%)
TEAE: dyspnea [1]: 34 (29%) n (%)
TEAE: facial edema [1]: 31 (26%) n (%)
TEAE: fatigue [1]: 33 (28%) n (%)
TEAE: hypophosphatemia [1]: 31 (26%) n (%)
treatment discontinued due to TEAEs (final data cut-off, 117 patients): 20%
myositis leading to dose interruption (in total): 6%
severity of BOS172738-related TEAEs (in vivo): mostly grade 1-2
TEAE resulting in death: dyspnea (overall): 2%
patients discontinued from the study due to BOS172738-related TEAEs (overall): 4%
deaths considered related to BOS172738 (overall n = 117): None
serious TEAE related to BOS172738: muscular weakness (overall n = 117): 3 (3%) n (%)
serious TEAE related to BOS172738: myositis (overall n = 117): 2 (2%) n (%)
serious TEAE: anemia (overall n = 117): 4 (3%) n (%)
serious TEAE: dyspnea (overall n = 117): 8 (7%) n (%)
serious TEAE: pneumonia (overall n = 117): 7 (6%) n (%)
Any TEAE (overall total, n = 117): 117 (100) n (%)
Any TEAE leading to BOS discontinuation (overall total, n = 117): 30 (26%) n (%)
Any TEAE leading to BOS dose interruption (overall total, n = 117): 78 (67%) n (%)
Any TEAE leading to study discontinuation (overall total, n = 117): 18 (15) n (%)
Any TEAE related to BOS leading to BOS discontinuation (overall total, n = 117): 16 (14%) n (%)
Any TEAE related to BOS leading to study discontinuation (overall total, n = 117): 5 (4) n (%)
Any TEAE resulting in death (overall total, n = 117): 11 (9%) n (%)
Any TEAE, grade ≥3 (overall total, n = 117): 98 (84%) n (%)
Serious TEAEs related to BOS (overall total, n = 117): 16 (14%) n (%)
Serious TEAEs, any (overall total, n = 117): 67 (57%) n (%)
TEAE related to BOS, CTCAE grade ≥3: Anemia (overall total, n = 117): 10 (9%) n (%)
TEAE related to BOS, CTCAE grade ≥3: Asthenia (overall total, n = 117): 2 (2) n (%)
TEAE related to BOS, CTCAE grade ≥3: Blood creatinine phosphokinase increased (overall total, n = 117): 29 (25%) n (%)
TEAE related to BOS, CTCAE grade ≥3: Diarrhea (overall total, n = 117): 3 (3) n (%)
TEAE related to BOS, CTCAE grade ≥3: Hypophosphatemia (overall total, n = 117): 6 (5) n (%)
TEAE related to BOS, CTCAE grade ≥3: Lymphopenia (overall total, n = 117): 3 (3) n (%)
TEAE related to BOS, CTCAE grade ≥3: Muscular weakness (overall total, n = 117): 3 (3) n (%)
TEAE related to BOS, CTCAE grade ≥3: Myositis (overall total, n = 117): 2 (2) n (%)
TEAE related to BOS, CTCAE grade ≥3: Neutropenia (overall total, n = 117): 4 (3) n (%)
TEAE related to BOS, CTCAE grade ≥3: Neutrophil count decreased (overall total, n = 117): 12 (10%) n (%)
TEAE related to BOS, any (overall total, n = 117): 99 (85%) n (%)
TEAE related to BOS, grade ≥3 (overall total, n = 117): 63 (54%) n (%)
Any TEAE leading to BOS discontinuation [2]: 30 (26) n (%)
Any TEAE leading to BOS dose interruption [2]: 78 (67) n (%)
Any TEAE leading to BOS dose reduction [2]: 29 (25) n (%)
Any TEAE related to BOS leading to BOS discontinuation [2]: 16 (14) n (%)
Any TEAE resulting in death [2]: 11 (9) n (%)
Any TEAE, grade ≥3 [2]: 98 (84) n (%)
Serious TEAEs, any [2]: 67 (57) n (%)
TEAE related to BOS, CTCAE grade ≥3: Anemia [2]: 10 (9) n (%)
TEAE related to BOS, CTCAE grade ≥3: Blood creatinine phosphokinase increased [2]: 29 (25) n (%)
TEAE related to BOS, CTCAE grade ≥3: Neutrophil count decreased [2]: 12 (10) n (%)
TEAE related to BOS, any [2]: 99 (85) n (%)
TEAE related to BOS, grade ≥3 [2]: 63 (54) n (%)
DLT event (one patient) (part A, 75 mg cohort): blood creatine phosphokinase increased
DLT event (one patient) (part A, 100 mg cohort): muscle weakness and blood creatine phosphokinase increased
DLT event (one patient) (part A, 150 mg cohort): capillary leak syndrome
maximum tolerated dose (MTD) (part A, 10-150 mg orally once daily): not reached
patients with dose-limiting toxicities (part A, 10-150 mg orally once daily, cycle 1): three
Any TEAE [3]: 67 (100) n (%)
Any TEAE leading to BOS discontinuation [3]: 23 (34) n (%)
Any TEAE leading to BOS dose interruption [3]: 45 (67) n (%)
Any TEAE leading to BOS dose reduction [3]: 19 (28) n (%)
Any TEAE leading to study discontinuation [3]: 11 (16) n (%)
Any TEAE related to BOS leading to BOS discontinuation [3]: 14 (21) n (%)
Any TEAE related to BOS leading to study discontinuation [3]: 4 (6) n (%)
Any TEAE resulting in death [3]: 9 (13) n (%)
Any TEAE, grade ≥3 [3]: 57 (85) n (%)
Serious TEAEs related to BOS [3]: 12 (18) n (%)
Serious TEAEs, any [3]: 39 (58) n (%)
TEAE related to BOS, CTCAE grade ≥3: Anemia [3]: 7 (10) n (%)
TEAE related to BOS, CTCAE grade ≥3: Asthenia [3]: 2 (3) n (%)
TEAE related to BOS, CTCAE grade ≥3: Blood creatinine phosphokinase increased [3]: 19 (28) n (%)
TEAE related to BOS, CTCAE grade ≥3: Diarrhea [3]: 3 (4) n (%)
TEAE related to BOS, CTCAE grade ≥3: Hypophosphatemia [3]: 3 (4) n (%)
TEAE related to BOS, CTCAE grade ≥3: Lymphopenia [3]: 1 (1) n (%)
TEAE related to BOS, CTCAE grade ≥3: Muscular weakness [3]: 3 (4) n (%)
TEAE related to BOS, CTCAE grade ≥3: Myositis [3]: 2 (3) n (%)
TEAE related to BOS, CTCAE grade ≥3: Neutropenia [3]: 4 (6) n (%)
TEAE related to BOS, CTCAE grade ≥3: Neutrophil count decreased [3]: 5 (7) n (%)
